Experiments:
Glutamate NMDA receptor = experiment: Inhibition of [3H]glycine binding to N-methyl-D-aspartate glutamate receptor in synaptic membranes of rat cerebral cortex; format: cell membranes
Method in brief: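 Crude synaptic membranes from adult rat cerebral cortex; 20 nM [3H]glycine, 50 mM Tris/citrate pH 7.10, 20 min at 4 °C. Seven concentrations in duplicate; stock 5 mM in DMSO. Ki from at least six-point inhibition curves by nonlinear fitting; geometric mean of at least three experiments.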

Albumin = Albumin (Rattus norvegicus, UniProt P02770); experiment: Binding to rat serum albumin
Chain of Albumin (P02770 whole entry): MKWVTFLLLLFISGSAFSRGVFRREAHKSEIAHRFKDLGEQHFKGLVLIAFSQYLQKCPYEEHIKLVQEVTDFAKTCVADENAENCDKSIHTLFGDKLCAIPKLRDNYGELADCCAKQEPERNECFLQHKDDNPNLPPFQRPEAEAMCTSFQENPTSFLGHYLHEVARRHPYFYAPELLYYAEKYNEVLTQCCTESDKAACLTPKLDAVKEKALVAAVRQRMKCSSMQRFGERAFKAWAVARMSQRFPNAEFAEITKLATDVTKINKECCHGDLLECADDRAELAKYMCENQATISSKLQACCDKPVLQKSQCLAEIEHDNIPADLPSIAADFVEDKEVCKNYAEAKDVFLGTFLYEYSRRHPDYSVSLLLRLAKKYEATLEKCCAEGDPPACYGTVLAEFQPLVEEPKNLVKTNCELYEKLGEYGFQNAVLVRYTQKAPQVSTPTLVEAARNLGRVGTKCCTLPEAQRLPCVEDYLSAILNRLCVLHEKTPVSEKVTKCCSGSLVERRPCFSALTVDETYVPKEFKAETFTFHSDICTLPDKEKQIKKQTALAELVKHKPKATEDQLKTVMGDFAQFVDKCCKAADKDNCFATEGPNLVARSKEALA

Mus musculus [1] = experiment: Inhibition of NMDA-induced convulsions in mice by the compound when administered by intravenous route; format: functional
Method in brief: (§1)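 Male CD-1 mice (18-29 g); test compound given iv (1 min) or po (1 h) before icv NMDA (1 nmol/mouse). Animals observed 30 min for generalized seizures and scored protected if none occurred. Percentage protected per group recorded; ED50 estimated with 95% confidence limits.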

Mus musculus [2] = experiment: Inhibition of NMDA-induced convulsions in mice by the compound when administered by peroral route; format: functional; conditions: po; method in brief: as §1
[3] = biological target: Glutamate receptor ionotropic, kainate; experiment: Inhibition of binding of [3H]kainate to Ionotropic glutamate receptor kainate in synaptic membranes of rat cerebral cortex; format: cell membranes
Method in brief: (§2)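 Rat cortical membrane radioligand binding; compounds from 5 mM DMSO stock tested at five concentrations, 10 nM to 100 µM, with a reference compound as internal control.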

Rattus norvegicus [4] = experiment: Postischemic effect of the compound in the MACo model in rats measured 24 hr after occlusion at an intravenous dose of 1 mg/kg.; format: functional
Method in brief: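 Male Sprague-Dawley rats (280-350 g), permanent distal MCA electrocoagulation under chloral hydrate; single iv bolus 1 mg/kg given 6 h after occlusion, vehicle 3% DMSO in water. Infarct volume from TTC-stained 0.5 mm coronal slices 24 h after occlusion, trapezoidal rule, n = 8.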

[5] = Inhibition of binding of [3H]CPP in presence of glutamate to glutamate binding site of N-methyl-D-aspartate glutamate receptor in synaptic membranes of rat cerebral cortex; format: cell membranes
Rattus norvegicus [6] = experiment: Preischemic effect of the compound in the MACo model in rats measured 24 hr after occlusion at an intravenous dose of 0.3 mg/kg.; format: functional
Method in brief: (§3)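 Permanent distal MCA electrocoagulation in male Sprague-Dawley rats (280-350 g) under chloral hydrate (400 mg/kg ip), normothermic; compound iv 5 min before occlusion, in 3% DMSO in water. At 24 h, 0.5 mm coronal slices stained with 2% TTC (37 °C, 20 min); infarct volume by trapezoidal rule, n = 8; reduction vs vehicle.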

Rattus norvegicus [7] = experiment: Preischemic effect of the compound in the MACo model in rats measured 24 hr after occlusion at an intravenous dose of 3 mg/kg.; format: functional; method in brief: as §3
[8] = Effective dose was evaluated; format: functional
Rattus norvegicus [9] = species on record: Rattus norvegicus; experiment: Percent damage reduction; format: functional; design: concentration or dose not given beside the values; method in brief: as §3
Rattus norvegicus [10] = experiment: Preischemic effect of the compound in the MACo model in rats measured 24 hr after occlusion at an intravenous dose of 0.1 mg/kg.; format: functional; method in brief: as §3
[11] = biological target: Glutamate receptor ionotropic, AMPA (Rattus norvegicus, UniProt P19490+P19491+P19492+P19493); experiment: Inhibition of binding of [3H]AMPA to Ionotropic glutamate receptor AMPA in synaptic membranes of rat cerebral cortex; format: cell membranes; method in brief: as §2
Rattus norvegicus [12] = experiment: Preischemic effect of the compound in the MACo model in rats measured 24 h after occlusion at an intravenous dose of 1 mg/kg.; format: functional; method in brief: as §3

Row | Structure (SMILES) | Log Ki (Glutamate NMDA receptor) | RSA tR (Albumin) | also measured
1 | COc1ccc(NC(=O)NCc2ccc(NC(=O)/C=C/c3c(C(=O)[O-])[nH]c4cc(Cl)cc(Cl)c34)cc2)cc1.[Na+] | -7.69 | – | –
2 | O=C(/C=C/c1c(C(=O)[O-])[nH]c2cc(Cl)cc(Cl)c12)NC12CC3CC(CC(C3)C1)C2.[Na+] | – | 141.2 min | –
3 | C[C@@H](NC(N)=O)c1ccc(NC(=O)/C=C/c2c(C(=O)[O-])[nH]c3cc(Cl)cc(Cl)c23)cc1.[Na+] | -7.93 | – | –
4 | NC(=O)Nc1ccc(NC(=O)/C=C/c2c(C(=O)[O-])[nH]c3cc(Cl)cc(Cl)c23)cc1.[Na+] | -8.8 | 28.3 min | ED50 (Mus musculus [1]): 0.55 mg/kg; ED50 (Mus musculus [2]): 9.6 mg/kg
5 | C[C@H](NC(N)=O)c1ccc(NC(=O)/C=C/c2c(C(=O)[O-])[nH]c3cc(Cl)cc(Cl)c23)cc1.[Na+] | -8.2 | – | –
6 | O=C(/C=C/c1c(C(=O)[O-])[nH]c2cc(Cl)cc(Cl)c12)Nc1ccc(CNC(=O)NC2CCOCC2)cc1.[Na+] | -8.15 | 29.6 min | –
7 | NC(=O)NCc1ccc(NC(=O)/C=C/c2c(C(=O)[O-])[nH]c3cc(Cl)cc(Cl)c23)cc1.[Na+] | -8.67 | 40.7 min | Log Ki [3]: -4.68; Infarct volume (Rattus norvegicus [4]): 54.7 mm**3; ED50 (Mus musculus [1]): 0.07 mg/kg; Log Ki [5]: -3.48; Infarct volume (Rattus norvegicus [6]): 36.4 mm**3; Infarct volume (Rattus norvegicus [7]): 27.8 mm**3; ED50 [8]: 0.2 mg/kg; damage reduction (Rattus norvegicus [9]): 41% [middle of 5 runs]; Infarct volume (Rattus norvegicus [10]): 61.9 mm**3; ED50 (Mus musculus [2]): 2 mg/kg; Ki [11]: 105 µM; Infarct volume (Rattus norvegicus [12]): 38.9 mm**3
8 | O=C(O)CNC(=O)NCc1ccc(NC(=O)/C=C/c2c(C(=O)[O-])[nH]c3cc(Cl)cc(Cl)c23)cc1.[Na+] | -8.57 | – | –
9 | O=c1[nH]c2cc(Cl)c(Cl)c([N+](=O)[O-])c2[nH]c1=O [LICOSTINEL] | – | 12.1 min | –

Now from value to molecule, other results behind:

Row | Log Ki (Glutamate NMDA receptor) | RSA tR (Albumin) | Structure (SMILES) | also measured
10 | – | 23.2 min | Nc1ccc(NC(=O)/C=C/c2c(C(=O)[O-])[nH]c3cc(Cl)cc(Cl)c23)cc1.[Na+] | –
11 | -7.91 | 34.1 min | CC/N=C(\S)NCc1ccc(NC(=O)/C=C/c2c(C(=O)[O-])[nH]c3cc(Cl)cc(Cl)c23)cc1.[Na+] | –
12 | – | 25.7 min | O=C(/C=C/c1c(C(=O)[O-])[nH]c2cc(Cl)cc(Cl)c12)NC1CCCCC1.[Na+] | –
13 | – | 31.6 min | CC(=O)Nc1ccc(NC(=O)/C=C/c2c(C(=O)[O-])[nH]c3cc(Cl)cc(Cl)c23)cc1.[Na+] | –
14 | -7.83 | – | O=C(/C=C/c1c(C(=O)[O-])[nH]c2cc(Cl)cc(Cl)c12)Nc1ccc(CNC(=O)Nc2cccnc2)cc1.[Na+] | –
15 | – | 66.9 min | O=C(/C=C/c1c(C(=O)[O-])[nH]c2cc(Cl)cc(Cl)c12)NCc1ccccc1.[Na+] | –
16 | -8.62 | – | CCNC(=O)NCc1ccc(NC(=O)/C=C/c2c(C(=O)[O-])[nH]c3cc(Cl)cc(Cl)c23)cc1.[Na+] | –
17 | -7.7 | – | O=C(/C=C/c1c(C(=O)[O-])[nH]c2cc(Cl)cc(Cl)c12)Nc1ccc(CNC(=O)Nc2ccccc2)cc1.[Na+] | –
18 | -8.2 | 33.9 min | NC(=O)NCCc1ccc(NC(=O)/C=C/c2c(C(=O)[O-])[nH]c3cc(Cl)cc(Cl)c23)cc1.[Na+] | ED50 (Mus musculus [1]): 0.14 mg/kg; ED50 (Mus musculus [2]): 17.3 mg/kg
19 | -8.25 | – | O=C(/C=C/c1c(C(=O)[O-])[nH]c2cc(Cl)cc(Cl)c12)Nc1ccc(CNC(=O)NC2CC2)cc1.[Na+] | –
20 | -8.49 | 60.1 min | O=C(/C=C/c1c(C(=O)[O-])[nH]c2cc(Cl)cc(Cl)c12)Nc1ccccc1.[Na+] [GAVESTINEL SODIUM] | ED50 (Mus musculus [1]): 0.06 mg/kg; ED50 (Mus musculus [2]): 6 mg/kg
